Source: PubChem BioAssay (Broad Institute)
Hits are enriched below; roughly 2.1% of the tested compounds scored in any of these assays.
FN deposition inh: fibronectin deposition inhibition; inhibition, % at 12.6 µM; actives 0.086% (n = 350,000); AH1F fibroblasts, Alexa488-fibronectin deposition fluorescence, overnight;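 active = mean inhibition across replicates of 30% or more, regardless of how many single replicates reach that level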
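Assay system: AH1F fibroblasts / Quantity: 10000 cells per well / Medium: DMEM plus 2% serum, read in PBS / Reagent: labelled fibronectin 24 nM / Dosing: single dose, pinned / Times: 1 h cell attachment, overnight exposure to compound and label / Signal: fluorescence, ex 485 nm, em 525 nm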
FGF22 binding-1: shifts melting point of recombinant human FGF22. Q9HCT0. recombinant FGF22 thermal shift, SYPRO orange fluorescence; percent of sucrose octasulfate shift, DMSO zero. activity (Tm shift, normalised), % at 9.99 µM. actives 1.5% (n = 340,000);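 active = mean Tm shift, scaled 0 neutral to 100 positive control, at about 1.3% or above, every replicate too, limit read from the data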
Target sequence (Q9HCT0 whole entry, looked up): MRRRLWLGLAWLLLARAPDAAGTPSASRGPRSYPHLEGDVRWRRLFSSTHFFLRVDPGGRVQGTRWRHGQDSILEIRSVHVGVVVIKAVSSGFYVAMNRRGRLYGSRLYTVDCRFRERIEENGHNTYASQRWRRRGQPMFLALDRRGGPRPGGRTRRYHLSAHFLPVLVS
PDI inh: inhibitors of human protein disulfide isomerase | PDI insulin aggregation turbidity, A650, 90 min | P07237 | actives 0.052% (n = 350,000) | inhibition, % at 10 µM | AID 588391;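 active = mean inhibition across replicates of 30% or more, whatever share of single replicates reach that level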
Target sequence (P07237 whole entry, looked up): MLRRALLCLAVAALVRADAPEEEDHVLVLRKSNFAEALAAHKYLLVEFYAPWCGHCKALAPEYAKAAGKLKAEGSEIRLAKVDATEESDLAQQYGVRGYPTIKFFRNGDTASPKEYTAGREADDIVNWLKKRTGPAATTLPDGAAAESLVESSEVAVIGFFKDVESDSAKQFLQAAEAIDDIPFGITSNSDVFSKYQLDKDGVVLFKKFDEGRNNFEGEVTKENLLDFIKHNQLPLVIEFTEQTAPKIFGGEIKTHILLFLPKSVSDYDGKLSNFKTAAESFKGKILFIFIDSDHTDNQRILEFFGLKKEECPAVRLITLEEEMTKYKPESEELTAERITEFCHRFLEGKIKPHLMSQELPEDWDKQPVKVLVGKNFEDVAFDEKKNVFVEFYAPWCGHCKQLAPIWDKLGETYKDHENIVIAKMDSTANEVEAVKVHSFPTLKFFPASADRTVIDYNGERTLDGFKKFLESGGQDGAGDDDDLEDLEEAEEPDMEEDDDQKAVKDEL
AF4-AF9 inh: MLL-AF4/AF9 protein interaction inhibition | AID 651704 | P42568 | actives 0.47% (n = 350,000) | inhibition, % at 10 µM | AlphaScreen, biotin-AF4 peptide binding to FLAG-AF9;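 active = every replicate reaching a set inhibition limit, whatever the replicate mean, cut at about 25% in these data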
ERp5 block: ERp5 (human) disulfide isomerase inhibition | inhibition, % at 9.99 µM | Q15084 | actives 0.05% (n = 350,000) | ERp5 insulin aggregation, absorbance 650 nm, 90 min;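 active = mean replicate inhibition above about 25%, with every replicate also reaching it, limit read from the data, passing the limit was not always enough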
ARNT-TACC3 inh: ARNT/TACC3 interaction disruption | inhibition, % at 9.99 µM | AlphaScreen His-ARNT PAS-B/GST-TACC3 binding, luminescence; TACC3 fragment carries E629A point mutation | Q9Y6A5 | actives 0.66% (n = 390,000);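 active = mean inhibition of replicates at least 50% and at least half of replicates each reaching 50%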
FGF22 binding-2: binds human FGF22 shifting its melting temperature; shares compounds with FGF22 binding-1; recombinant FGF22 thermal shift, SYPRO orange fluorescence; thermal shift activity, °C (ΔTm) at 38 µM; actives 2% (n = 1,000);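 active = fitted rise in melting shift crosses a set limit at or below the top valid dose tested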
FGF22 TSA: binds human FGF22 shifting its melting temperature. Tm shift (activity), % at 38 µM. Thermal shift assay, SYPRO orange, melting temperature shift. 50 tested, under 10 active. shares compounds with FGF22 binding-1. AID 743017;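 active = compounds whose fitted dose curve of melting temperature shift rises past a set threshold within the tested doses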
TSA no protein: compound-only SYPRO artifact for FGF22 binders | compound-only SYPRO orange thermal shift counter-screen, no protein | AID 743019 | actives 2% (n = 1,000) | AC50, µM (titrated, usually from 38 µM) | shares compounds with FGF22 binding-1;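 active = rising signal whose fitted curve reaches the 0.54 level within the top valid dose, showing a melting point, actives reach about 13 µM in these data; inactive = the rest, including activity in the opposite direction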; also: value is where the raw curve crosses a fixed level and not half-maximal
Of the large screens only hits and unclear results are named; the others gave an inactive call (follow-up assays come after a bar, where shown).

O=S(=O)(NC[C@H]1N[C@H](CO)[C@H]1c1ccccc1)c1ccccc1	FGF22 binding-1 2.4 (no result: PDI inh) | FGF22 binding-2 inactive | TSA no protein inactive
C[C@H](CO)N1C[C@H](C)[C@H](CN(C)C(=O)Nc2ccccc2)Oc2ccc(NC(=O)Nc3ccccc3)cc2CC1=O	FGF22 binding-1 1.2 (no result: FN deposition inh, PDI inh) | FGF22 binding-2 inactive | TSA no protein inactive
CC(C)(C)NC(=O)CN(C(=O)CNS(=O)(=O)c1ccc(Cl)cc1)c1ccc2c(c1)OCCO2	FGF22 binding-1 39.5 | FGF22 binding-2 inactive | TSA no protein inactive
Cc1nc2ccc(NC(=O)c3ccc(C)c(S(=O)(=O)N4CCOCC4)c3)cc2s1	FGF22 binding-1 1.6 (no result: ARNT-TACC3 inh) | FGF22 binding-2 inactive | TSA no protein inactive
COc1ccc(S(=O)(=O)N(C)C[C@@H]2OCCCC[C@H](C)Oc3ccc(NC(=O)CCC(F)(F)F)cc3C(=O)N([C@@H](C)CO)C[C@@H]2C)cc1	none (no result: FN deposition inh, PDI inh)
CCOc1ccc(NC(=O)c2cccc(-n3cccc3)c2)cc1S(=O)(=O)N1CCOCC1	FGF22 binding-1 2.3 | FGF22 binding-2 inactive | TSA no protein inactive
O=C(Nc1cc(Cl)cc(Cl)c1)N[C@H]1CC[C@H](CCNS(=O)(=O)c2cccc(F)c2)O[C@@H]1CO	FGF22 binding-1 2.4 (no result: PDI inh, ARNT-TACC3 inh) | FGF22 binding-2 inactive | TSA no protein inactive
C/C(=N\NC(N)=O)c1cc(Cl)cc(Cl)c1O	none (no result: ARNT-TACC3 inh)
C[C@H](CO)N1C[C@H](C)[C@@H](CN(C)C(=O)Nc2ccc3c(c2)OCO3)Oc2c(NC(=O)c3cnccn3)cccc2C1=O	FGF22 binding-1 6.3 (no result: FN deposition inh, PDI inh) | FGF22 binding-2 inactive | TSA no protein inactive
CCOC(=O)C1CCN(C(=O)CNC(=O)c2nn(-c3ccc(OC)cc3OC)c(=O)c3ccccc23)CC1	FGF22 binding-1 1.6 | FGF22 binding-2 inactive | TSA no protein inactive
COc1nc(-c2ccc(Cl)cc2)nnc1C	FGF22 binding-1 1.4 | FGF22 binding-2 inactive | TSA no protein inactive
O=C(Nc1ccc(Cl)cc1)N[C@@H]1CC[C@@H](CCNS(=O)(=O)c2ccccc2F)O[C@H]1CO	FGF22 binding-1 1.6 (no result: PDI inh) | FGF22 binding-2 inactive | FGF22 TSA inactive | TSA no protein inactive
O=S(=O)(c1ccc(Cl)cc1)c1cnc2ccccc2n1	none
C[C@H]1CCCCO[C@H](CN(C)C(=O)Cc2ccccc2)[C@@H](C)CN([C@@H](C)CO)C(=O)c2cc(NC(=O)CCCN(C)C)ccc2O1	none (no result: FN deposition inh, PDI inh)
Cc1[nH]c(=O)[nH]c(=O)c1S(=O)(=O)Nc1cccc([N+](=O)[O-])c1C	FGF22 binding-1 4.6 | FGF22 binding-2 inactive | TSA no protein inactive
CC(/C=C1\SC(=S)N(CCC(=O)Nc2ccc(O)cc2)C1=O)=C\c1ccccc1	none (no result: FGF22 binding-1)
O=C(c1ccncc1)N1C[C@@H]2[C@H](c3ccccc31)[C@H](CO)N2C(=O)Nc1ccccc1Cl	none (no result: FN deposition inh, PDI inh)
O=[N+]([O-])c1ccc(Nc2cccc(F)c2)nc1	FGF22 binding-1 3.5, ERp5 block inconclusive | FGF22 binding-2 inactive | TSA no protein inactive
O=C(NCC[C@@H]1CC[C@H](NC(=O)c2cnccn2)[C@H](CO)O1)Nc1ccc(F)cc1	FGF22 binding-1 9.1 (no result: PDI inh) | FGF22 binding-2 inactive | TSA no protein inactive
COc1ccc(S(=O)(=O)N[C@H]2CC[C@H](CC(=O)N3CCc4ccccc4C3)O[C@@H]2CO)cc1	FGF22 binding-1 16.8 (no result: FN deposition inh, PDI inh) | FGF22 binding-2 inactive | TSA no protein inactive
O=C(NC1CCCCC1)c1cc(-c2cccc(Cl)c2)on1	FGF22 binding-1 3.9 | FGF22 binding-2 inactive | TSA no protein inactive
O=C(N[C@@H]1CC[C@@H](CCNC(=O)C2CCCC2)O[C@@H]1CO)c1ccncc1	none (no result: FN deposition inh, PDI inh)
C[C@@H]1CN([C@H](C)CO)C(=O)c2cc(NC(=O)Cn3cnnn3)ccc2O[C@H]1CN(C)Cc1ccc(C(F)(F)F)cc1	none (no result: PDI inh)
COc1ccc(NC(=O)N(C)C[C@@H]2Oc3ccc(NS(C)(=O)=O)cc3CC(=O)N([C@@H](C)CO)C[C@H]2C)cc1	FGF22 binding-1 15.8 (no result: PDI inh) | FGF22 binding-2 inactive | TSA no protein inactive
NC(=O)c1ccc2c(=O)n3c(-c4cc(Cl)c(N)c(Cl)c4)csc3nc2c1	none
O=C(N[C@@H]1C=C[C@@H](CC(=O)N2CCCCC2)O[C@@H]1CO)c1cccc(F)c1	FGF22 binding-1 1.8 (no result: FN deposition inh, PDI inh, ARNT-TACC3 inh) | FGF22 binding-2 inactive | TSA no protein inactive
C[C@@H]1CN([C@@H](C)CO)C(=O)c2cc(NC(=O)Nc3ccc(C(F)(F)F)cc3)ccc2O[C@@H]1CN(C)Cc1ccccc1	none (no result: FN deposition inh, PDI inh)
COC(=O)c1cccc(NC2CC(=O)N(c3ccc(OC)c(OC)c3)C2=O)c1 (stereo not given)	none (no result: FGF22 binding-1, AF4-AF9 inh, ERp5 block)
O=S(=O)(Nc1cccc(-n2cnnn2)c1)c1ccc(Cl)cc1	FGF22 binding-1 1.7 | FGF22 binding-2 inactive | TSA no protein inactive
CCCCNC(=O)C1(C)CCCCN1C(=O)c1c(F)ccc(C)c1F (stereo not given)	FGF22 binding-1 1.7 (no result: ARNT-TACC3 inh) | FGF22 binding-2 inactive | TSA no protein inactive
COn1c(-c2ccccc2)nc2ccc(Cl)cc21	none (no result: FN deposition inh, FGF22 binding-1, AF4-AF9 inh, ERp5 block)
O=C(N[C@H]1CC[C@@H](CCNS(=O)(=O)c2ccc(F)cc2)O[C@H]1CO)C1CCCC1	FGF22 binding-1 9.7 (no result: FN deposition inh, PDI inh) | FGF22 binding-2 inactive | TSA no protein inactive
CC(=O)Nc1ccc2c(c1)C(=O)N(C)C[C@@H](C)[C@@H](CN(C)C)O2	none (no result: FGF22 binding-1, PDI inh, AF4-AF9 inh, ERp5 block, ARNT-TACC3 inh)
COc1cccc(C2=CC(=O)C[C@H](c3ccc4c(c3)OCO4)C2)c1	none (no result: FN deposition inh, FGF22 binding-1, AF4-AF9 inh, ERp5 block)
N#CCSc1n[nH]c2nc3c(c(=O)n12)C1(CCCCC1)Cc1ccccc1-3	FGF22 binding-1 1.9 | FGF22 binding-2 inactive | TSA no protein inactive
COc1ccc(-c2csc(NC(=O)CN3C(=O)C4CCCCC4C3=O)n2)c(OC)c1 (stereo not given)	FGF22 binding-1 1.6 | FGF22 binding-2 inactive | TSA no protein 10.1µM
Fc1ccccc1Nc1n[nH]c(=S)s1	FGF22 binding-1 1.6 (no result: FN deposition inh) | FGF22 binding-2 inactive | TSA no protein inactive
Cn1c(=O)c2c(-c3ccccc3)n(-c3cc([N+](=O)[O-])ccc3O)cc2n(C)c1=O	FGF22 binding-1 1.4 (no result: ARNT-TACC3 inh) | FGF22 binding-2 inactive | TSA no protein inactive
CC(C)NC(=O)N(C)C[C@@H]1Oc2c(NS(=O)(=O)c3cn(C)cn3)cccc2C(=O)N([C@@H](C)CO)C[C@H]1C	none (no result: PDI inh)
